Screens from PubChem BioAssay.
Shown is part of a subset that was picked to be rich in hits.
H69AR inhibit = blocks growth of human H69AR lung tumor cells; H69AR lung tumor viability, ATP luminescence, 72 h; hits give low values; viability, % at 10 µM; actives 6% (n = 85,000); AID 598;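 active means viability at or below 40%; inactive means viability above 40%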;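 further: multidrug resistant small cell line overexpressing MRP-1 efflux transporter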
HCT116 PTEN-null = growth suppressors of cells with PTEN tumor suppressor deletion; HCT116 PTEN-null viability, CellTiter-Glo, 60 h; hits give low values; viability, % at 10 µM; actives 1.2% (n = 140,000); AID 827;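 active means viability at or below a set limit, 4 SD under the median of all tested compounds, cut at about 3.7% in these data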;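 further: PTEN knockout HCT116 line with beta catenin targeted HCT116 as companion control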
HUVEC prolif 384 = human endothelial cell proliferation inhibition; viability, % at 10 µM (by protocol); HUVEC proliferation, CellTiter-Glo luminescence, 72 h; hits give low values; actives 1.1% (n = 86,000); AID 648;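 active means viability at or below 30%; inactive means viability above 30%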
Fibroblast inh = blocks proliferation of human lung fibroblasts | LL 47 human lung fibroblast viability, ATP luminescence; hits give low values | actives 1.1% (n = 85,000) | viability, % at 10 µM;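 active means viability at or below 50% in the single dose screen; inactive means viability above 50%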;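 further: compound exposure lasted 72 h before the ATP readout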
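Signal: luminescent ATP detection, CellTiter-Glo; assay system: LL 47 human lung fibroblasts; input: 1,150 cells/well; incubation: overnight cell rest, 72 h compound treatment at 37 °C; measure: % viability versus median cells-only luminescence; medium: IMEM growth medium with 15% fetal bovine serum; dosing: compound addition at 0.1% DMSO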
bCat KO growth = beta-catenin-lacking colon tumor cell growth suppression. viability, % at 10 µM. HCT116 beta-catenin knockout viability, CellTiter-Glo, 60 h; hits give low values. actives 1.5% (n = 140,000);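 active means viability at or under a set limit, the compound median less 4 SD, cut at about 6% in these data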
Large screens that a line does not name were inactive.

CC(=O)NC(Cc1c[nH]c2ccccc12)C(=O)OCC(=O)Nc1cc(C)on1 (centres undefined)	none
CC(C)N=c1scc(-c2ccco2)n1/N=C/c1ccc(O)c(O)c1	H69AR inhibit 31, Fibroblast inh 48
COc1ccccc1OCC(=O)Nc1cc(S(=O)(=O)N2CCCCC2)ccc1N1CCCCC1	none (no result: H69AR inhibit, HUVEC prolif 384, Fibroblast inh)
CCOC(=O)c1nnc(-c2ccccc2)nc1Oc1ccc(Cl)cc1	none (no result: H69AR inhibit, HUVEC prolif 384, Fibroblast inh)
CC1CCC(NC(=O)Nc2cccs2)CC1 (centres undefined)	none
COC(=O)c1cc2c(C)[nH]c(C)c2cc(C(=O)OC)c1=O	none (no result: H69AR inhibit, HUVEC prolif 384, Fibroblast inh)
CCOC(=O)C(C(=O)OCC)c1cc(Br)c2noc3c2c1C(=O)c1ccccc1-3	HCT116 PTEN-null 1.1, bCat KO growth 1.3 (no result: H69AR inhibit, HUVEC prolif 384, Fibroblast inh)
Cc1ccc(NC(=O)Cn2c(=O)oc3cc(S(=O)(=O)N4CCC(C)CC4)ccc32)cc1C	H69AR inhibit 16.9
O=C(CSc1nc2ccccc2n1Cc1ccccc1)N/N=C/c1ccco1	none (no result: H69AR inhibit, HUVEC prolif 384, Fibroblast inh)
CCc1ccc(-c2nc(CN3CCCC(C(=O)O)C3)c(C)o2)cc1 (centres undefined)	none
O=c1c2ccccc2nnn1CSc1nnc(-c2cccnc2)n1-c1ccccc1F	none
CCn1c(=N)c(C(=O)NC)cc2c(=O)n3cccc(C)c3nc21	none (no result: HCT116 PTEN-null, bCat KO growth)
CCOC(=O)Cn1c(=O)oc2cc(S(=O)(=O)Nc3ccc(N(CC)CC)cc3C)ccc21	HUVEC prolif 384 2.4, Fibroblast inh 6.0
N#Cc1c(NC(=O)CSc2nnc(-c3ccncc3)n2CC2CCCO2)sc2c1CCCC2 (centres undefined)	none (no result: H69AR inhibit)
O=C1N(Nc2ccccc2)C(c2ccc(Br)cc2)C12CCCCC2 (centres undefined)	H69AR inhibit 19
Cc1c(C#N)c2ccccc2n1CC(=O)N1CCCc2ccccc21	H69AR inhibit 32
Cc1ccc(NC(=O)CN2CCCCCC2)c(Br)c1	none
CCC(=O)Nc1ccccc1Oc1ccccc1	none
COc1ccc(OCCC(=O)OCC(=O)NC(=O)NC(C)(C)C)cc1	none (no result: H69AR inhibit, HUVEC prolif 384, Fibroblast inh)
CCOc1ccc(Br)cc1C1C(C(=O)OC)=C(N)Oc2cc(N(C)C)ccc21 (centres undefined)	H69AR inhibit 25
CC1=C(C(=O)Nc2cc(-c3cccc(F)c3)[nH]n2)C2(CCCCC2)OC1=O	H69AR inhibit 32
COc1cc2c(cc1NC(=S)Nc1cccc(C(F)(F)F)c1)oc1ccccc12	H69AR inhibit 30
CC(NC(=O)CN(C)Cc1nc2ccccc2c(=O)[nH]1)c1ccccc1 (centres undefined)	none (no result: HCT116 PTEN-null)
COc1cc(-c2nnc3n2N=C(c2ccccc2)CS3)cc(OC)c1OC	H69AR inhibit 19
Cc1onc(-c2ccccc2)c1C(=O)N/N=C/c1ccc([N+](=O)[O-])s1	HCT116 PTEN-null 2.6, bCat KO growth 2.9 (no result: H69AR inhibit, HUVEC prolif 384, Fibroblast inh)
CC1CC2(C)Oc3ccccc3C3OCC1(CO)C(C)C32 (centres undefined)	none
COCC(=O)Nc1nc(-c2ccccc2)c(C)s1	none
COc1ccc(-c2c[n+]3c4n2CCCCC4=C(c2ccccc2)C3)cc1	HCT116 PTEN-null 3.5, Fibroblast inh 36, bCat KO growth 3.8
COc1ccc(NC(=O)c2cc(-c3ccccc3)oc2C)cc1	none (no result: H69AR inhibit, HUVEC prolif 384, Fibroblast inh)
CCOC(=O)CN1Cc2cccc(C(=O)O)c2C1=O	none
Cc1nn(-c2ccccc2)c(OC(=O)c2cccs2)c1S(=O)(=O)c1ccc([N+](=O)[O-])cc1	H69AR inhibit 7.9
CCOc1ccc(NC(=O)c2ccc(NC(=O)c3cn4c5c(c(N6CCN(C)CC6)c(F)cc5c3=O)OCC4C)cc2)cc1 (centres undefined)	HCT116 PTEN-null 2.2, bCat KO growth 2.3 (no result: H69AR inhibit, HUVEC prolif 384, Fibroblast inh)
CC(=O)NC1CC2CCCC(C1)N2S(=O)(=O)c1ccccc1 (centres undefined)	none
COc1cccc2c(=O)c(SC(F)(F)C(F)C(F)(F)F)c(C)[nH]c12 (centres undefined)	H69AR inhibit 16.6
N#CC1=C(N)N(c2ccccc2)C(c2ccco2)C1(C#N)C#N (centres undefined)	none (no result: H69AR inhibit, HUVEC prolif 384, Fibroblast inh)
Clc1ccc(OCc2nc(-c3ccccn3)n[nH]2)cc1	H69AR inhibit 2.2
CC1(C)Cc2c(sc3c2c(=N)n(Cc2ccco2)c(=O)n3CC(=O)Nc2ccc(Cl)cc2)CO1	Fibroblast inh 22 (no result: HCT116 PTEN-null, bCat KO growth)
COc1ccc2c(c1OC)C(=O)N1c3ccccc3C(=O)N(c3ccccc3)C21 (centres undefined)	H69AR inhibit 1.0
Cc1ccc(-c2nnc(SCC(=O)Nc3ccc(S(=O)(=O)N4CCCCCC4)cc3)o2)cc1	H69AR inhibit 8.8
Cc1ccccc1NC(=S)NNc1ncc(C(F)(F)F)cc1Cl	none (no result: H69AR inhibit, HUVEC prolif 384, Fibroblast inh)
COc1ccc(NC(=O)c2ccc(-c3ccccc3C(F)(F)F)o2)cc1	none (no result: H69AR inhibit, HUVEC prolif 384, Fibroblast inh)
NC(=O)NC(=O)CSc1nc(-c2ccccc2)c(-c2ccccc2)n1CC1CCCO1 (centres undefined)	H69AR inhibit 36
CC(=O)N1CCN(C(=S)c2ccc(N(C)C)cc2)CC1	none
